Measurements pooled from the literature.
ADRA1A: Alpha-1A adrenergic receptor (ADRA1A, Homo sapiens, UniProt P35348)
SQLE: Squalene monooxygenase (SQLE, Homo sapiens, UniProt Q14534)

`Cc1cc(Oc2ncccc2CN2CCN(C(c3ccccc3)c3ccccc3)CC2)ccc1-c1c(C)c(=O)[nH]c(=O)n1C` gave a Ki of 0.885 µM (ADRA1A; ligand displacement; radioligand).
The Kd of `CC(C)C[C@H](NC(=O)[C@H](Cc1ccccc1)NC(=O)c1cnccn1)B(O)O` is reported as 45 µM (ATP-dependent Clp protease proteolytic subunit, mitochondrial (CLPP, Homo sapiens, UniProt Q16740); binding).
`O=C[C@H](O)[C@@H](O)[C@H](O)[C@H](O)COP(=O)(O)O` gave a Ki of > 1000 µM (Hexokinase HKDC1 (Homo sapiens, UniProt Q2TB90); enzyme activity; inhibitor; absorbance).
`CC(=O)c1ccc2c(c1)N(CCCN1CCC(CCO)CC1)c1ccccc1S2` gave a Ki of 0.68 µM (SQLE; enzyme activity; inhibitor).
The Ki of `Cc1cc(Oc2ncccc2CN2CCN(c3ccccc3C#N)CC2)ccc1-c1c(C)c(=O)[nH]c(=O)n1C` is reported as 1.21 µM (ADRA1A; ligand displacement; radioligand).
With `CN(C)C(=O)c1cc2cnc(Nc3ccc(C(=O)NCCCCCCOc4cccc5c4C(=O)N(C4CCC(=O)NC4=O)C5=O)cc3)nc2n1C1CCCC1` (centres unmarked) the Kd was < 0.2 µM (High affinity nerve growth factor receptor (NTRK1, Homo sapiens, UniProt P04629); binding; competition with immobilised ligand).
The Kd of `NC(=O)c1ccc[n+]([C@@H]2O[C@H](COP(=O)([O-])OP(=O)(O)OC[C@H]3O[C@@H](n4cnc5c(N)ncnc54)[C@H](O)[C@@H]3O)[C@@H](O)[C@H]2O)c1` is reported as 1.14 µM (Dihydrolipoyl dehydrogenase, mitochondrial (DLD, Homo sapiens, UniProt P09622, K430Q); binding; SPR).
`Nc1ccn(C[C@@H](CO)OCP(=O)(O)O)c(=O)n1` has an IC50 of 344 µM (Solute carrier family 22 member 6 (SLC22A6, Homo sapiens, UniProt Q4U2R8, S231A); transporter uptake; inhibitor; fluorescence).
The Kd of `Cc1cc2nc3c(=O)[nH]c(=O)nc-3n(C[C@H](O)[C@H](O)[C@H](O)COP(=O)(O)OP(=O)(O)OC[C@H]3O[C@@H](n4cnc5c(N)ncnc54)[C@H](O)[C@@H]3O)c2cc1C` is reported as 1.27 µM (Dihydrolipoyl dehydrogenase, mitochondrial (DLD, Homo sapiens, UniProt P09622); binding; SPR).
`Cc1ccc(N2CCN(Cc3cccnc3Oc3ccc(-c4c(C)c(=O)[nH]c(=O)n4C)c(C)c3)CC2)cc1C` gave a Ki of 3.42 µM (ADRA1A; ligand displacement; radioligand).
The Ki of `O=C(O)[C@H]1O[C@@H](Oc2cc3oc(-c4ccccc4)cc(=O)c3c(O)c2O)[C@H](O)[C@@H](O)[C@@H]1O` is reported as 1.75 µM (SQLE; enzyme activity; inhibitor).
